The values below come from ChEMBL document CHEMBL1138049, “Evaluation of small-molecule modulators of the luteinizing hormone/choriogonadotropin and thyroid stimulating hormone receptors: structure-activity relationships and selective binding patterns” (J Med Chem, 2006).

The target of one experiment is Lutropin-choriogonadotropic hormone receptor (Homo sapiens) (UniProt P22888). The experiment can be described thus: Agonist activity at LHCGR expressed in HEK293 EM cells measured by intracellular cAMP accumulation relative to LH. Format: functional, cell-based. A digest of the protocol: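 Human LHCGR stably expressed in HEK 293 EM cells, cultured 48 h, then incubated 1 h in serum-free DMEM with 1 mM IBMX and compound (0-100 µM) at 5% CO₂. Cells were lysed and cAMP measured by enzyme immunoassay. […] Efficacy is % of maximal response to human LH (1000 ng/ml). Two independent experiments, each in duplicate.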
Lutropin-choriogonadotropic hormone receptor (Homo sapiens), sequence (P22888 whole entry): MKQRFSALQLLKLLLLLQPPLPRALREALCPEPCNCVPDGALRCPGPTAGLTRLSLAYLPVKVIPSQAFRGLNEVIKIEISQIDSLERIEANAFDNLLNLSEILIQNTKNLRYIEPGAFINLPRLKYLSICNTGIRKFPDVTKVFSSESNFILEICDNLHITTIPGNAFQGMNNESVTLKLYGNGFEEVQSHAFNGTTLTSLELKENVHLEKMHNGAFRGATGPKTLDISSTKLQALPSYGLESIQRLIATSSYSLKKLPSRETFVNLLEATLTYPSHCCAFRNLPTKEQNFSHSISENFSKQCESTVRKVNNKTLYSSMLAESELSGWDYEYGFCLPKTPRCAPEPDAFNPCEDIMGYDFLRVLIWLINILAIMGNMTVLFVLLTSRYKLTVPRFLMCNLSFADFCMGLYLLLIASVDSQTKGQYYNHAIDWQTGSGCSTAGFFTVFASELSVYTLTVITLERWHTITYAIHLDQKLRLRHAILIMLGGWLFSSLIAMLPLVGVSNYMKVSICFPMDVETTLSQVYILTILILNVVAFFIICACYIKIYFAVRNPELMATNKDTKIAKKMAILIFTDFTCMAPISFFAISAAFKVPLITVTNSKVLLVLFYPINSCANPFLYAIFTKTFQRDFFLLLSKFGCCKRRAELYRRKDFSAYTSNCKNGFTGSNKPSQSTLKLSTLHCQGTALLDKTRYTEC
As to `COc1cccc(-c2nc(SC)nc3sc(C(=O)NCc4ccccc4)c(N)c23)c1`, the Efficacy is 7.8%. Still for that read-out and setting: in the case of `COc1cccc(-c2nc(SC)nc3sc(C(=O)NNC(=O)OC(C)(C)C)c(N)c23)c1` it was 2.4%; in that of `COc1cccc(-c2nc(SC)nc3sc(C(=O)NCCO)c(N)c23)c1`, 20.5%; in that of `COc1cccc(-c2nc(SC)nc3sc(C(=O)N(C)C(C)(C)C)c(N)c23)c1`, 47.8%. In turn, `CCOC(=O)c1sc2nc(SC)nc(-c3cccc(OC)c3)c2c1N` came in with an Efficacy of 4.2%. Regarding `COc1cccc(-c2nc(SC)nc3sc(C(=O)NN)c(N)c23)c1`, the Efficacy worked out at 8.5%.

With `COc1cccc(-c2nc(SC)nc3sc(C(=O)N(C)C)c(N)c23)c1`, the Efficacy came out at 11%. On the same count and under the same terms, with `COc1cccc(-c2nc(SC)nc3sc(C(=O)NC(C)(C)C)c(N)c23)c1OC` the figure was 50.1%. On to `CSc1nc(-c2cccc(O)c2)c2c(N)c(C(=O)NC(C)(C)C)sc2n1`, for which the Efficacy stood at 63.9%. The same measure, in the same setting: with `CCNC(=O)c1sc2nc(SC)nc(-c3cccc(OC)c3)c2c1N` the figure was 26.9%; with `COc1cccc(-c2nc(SC)nc3sc(C(=O)NNC(C)(C)C)c(N)c23)c1`, 6%. Still for that read-out and setting: in the case of `COc1cccc(-c2nc(SC)nc3sc(C(=O)NC(C)(C)C)c(N)c23)c1F` it was 46.3%; in that of `COc1cccc(-c2nc(SC)nc3sc(C(=O)NCC#N)c(N)c23)c1`, 20.3%. Still for that read-out and setting: in the case of `COc1cccc(-c2nc(SC)nc3sc(C(=O)NCCc4ccccc4)c(N)c23)c1` it was 25.6%; in that of `COc1cccc(-c2nc(SC)nc3sc(C(=O)OC(C)(C)C)c(N)c23)c1`, 23.8%. In turn, `COc1cccc(-c2nc(SC)nc3sc(C(=O)NC(C)(C)C)c(N)c23)c1` came in with an Efficacy of 45.8%.

The next experiment deals with Thyrotropin receptor (Homo sapiens) (UniProt P16473). Description: Agonist activity at TSHR expressed in HEK293 EM cells measured by intracellular cAMP accumulation relative to TSH. Format: functional, cell-based. A digest of the protocol: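 Human TSHR stably expressed in HEK 293 EM cells, cultured 48 h, then incubated 1 h in serum-free DMEM with 1 mM IBMX and compound (0-100 µM) at 5% CO₂. Lysates assayed for cAMP by enzyme immunoassay. […] Maximal response expressed as % of bovine TSH response, reference 100 mU/mL. Two independent experiments in duplicate.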
Thyrotropin receptor (Homo sapiens), sequence (P16473 whole entry): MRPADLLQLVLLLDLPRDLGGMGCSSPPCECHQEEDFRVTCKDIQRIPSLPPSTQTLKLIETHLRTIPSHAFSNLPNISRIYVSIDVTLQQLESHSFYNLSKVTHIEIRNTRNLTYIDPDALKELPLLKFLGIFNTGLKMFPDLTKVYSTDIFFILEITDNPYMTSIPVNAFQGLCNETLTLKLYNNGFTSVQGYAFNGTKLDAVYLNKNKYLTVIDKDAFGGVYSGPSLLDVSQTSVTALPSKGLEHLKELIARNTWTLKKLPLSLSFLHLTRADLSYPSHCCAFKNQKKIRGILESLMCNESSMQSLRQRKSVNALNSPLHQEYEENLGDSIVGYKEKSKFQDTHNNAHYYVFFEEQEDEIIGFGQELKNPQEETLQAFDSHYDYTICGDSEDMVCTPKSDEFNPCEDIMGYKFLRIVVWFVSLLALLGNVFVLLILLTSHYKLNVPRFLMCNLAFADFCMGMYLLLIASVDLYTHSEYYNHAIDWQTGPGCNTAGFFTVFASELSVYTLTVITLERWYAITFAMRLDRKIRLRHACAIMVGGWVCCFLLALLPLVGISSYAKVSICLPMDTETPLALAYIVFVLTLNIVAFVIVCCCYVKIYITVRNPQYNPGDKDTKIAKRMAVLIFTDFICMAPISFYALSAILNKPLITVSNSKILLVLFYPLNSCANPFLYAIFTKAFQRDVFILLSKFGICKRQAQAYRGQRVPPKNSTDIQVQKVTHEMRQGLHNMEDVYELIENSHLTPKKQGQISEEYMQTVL
`COc1cccc(-c2nc(SC)nc3sc(C(=O)NCc4ccccc4)c(N)c23)c1` had an Efficacy of 3%.

`COc1cccc(-c2nc(SC)nc3sc(C(=O)NNC(=O)OC(C)(C)C)c(N)c23)c1` had an Efficacy of 1.9%. `COc1cccc(-c2nc(SC)nc3sc(C(=O)NCCO)c(N)c23)c1` registered an Efficacy of 2.9%. In turn, `CSc1nc(-c2cccc(F)c2)c2c(N)c(C(=O)NC(C)(C)C)sc2n1` displayed an Efficacy of 8.1%.

The compound `COc1cccc(-c2nc(SC)nc3sc(C(=O)N(C)C(C)(C)C)c(N)c23)c1` yielded an Efficacy of 3.6%. The compound `CCOC(=O)c1sc2nc(SC)nc(-c3cccc(OC)c3)c2c1N` showed an Efficacy of 1.5%.

In turn, `COc1cccc(-c2nc(SC)nc3sc(C(=O)NN)c(N)c23)c1` registered an Efficacy of 6.1%. Same read-out and setting: with `COc1cccc(-c2nc(SC)nc3sc(C(=O)N(C)C)c(N)c23)c1` the figure was 4%. On to `COc1cccc(-c2nc(SC)nc3sc(C(=O)NC(C)(C)C)c(N)c23)c1OC`, for which the Efficacy was 3%.

For the compound `CSc1nc(-c2cccc(O)c2)c2c(N)c(C(=O)NC(C)(C)C)sc2n1`, the Efficacy was found to be 11.2%. On the same count and under the same terms, with `CCNC(=O)c1sc2nc(SC)nc(-c3cccc(OC)c3)c2c1N` the figure was 2.3%. On the same count and under the same terms, with `COc1cccc(-c2nc(SC)nc3sc(C(=O)NNC(C)(C)C)c(N)c23)c1` the figure was 6.4%; with `COc1cccc(-c2nc(SC)nc3sc(C(=O)NCC#N)c(N)c23)c1`, 3.6%; with `COc1cccc(-c2nc(SC)nc3sc(C(=O)NCCc4ccccc4)c(N)c23)c1`, 4.3%. Same read-out and setting: in the case of `COc1cccc(-c2nc(SC)nc3sc(C(=O)NC(C)(C)C)c(N)c23)c1` it was 23.4%.
